The results in this text go back to article PMC5831081 (Biochemistry, 2017).

Changes are numbered by the printed parent chain. “And” between values parts separate entries of the source, which are not always exact repeats. Identical values can stand only once.

The target in series [1] is T1, CYP2B4 (Oryctolagus cuniculus, UniProt P00178, H226Y).
T1 sequence (P00178 with tags, fused parts or gaps H226Y): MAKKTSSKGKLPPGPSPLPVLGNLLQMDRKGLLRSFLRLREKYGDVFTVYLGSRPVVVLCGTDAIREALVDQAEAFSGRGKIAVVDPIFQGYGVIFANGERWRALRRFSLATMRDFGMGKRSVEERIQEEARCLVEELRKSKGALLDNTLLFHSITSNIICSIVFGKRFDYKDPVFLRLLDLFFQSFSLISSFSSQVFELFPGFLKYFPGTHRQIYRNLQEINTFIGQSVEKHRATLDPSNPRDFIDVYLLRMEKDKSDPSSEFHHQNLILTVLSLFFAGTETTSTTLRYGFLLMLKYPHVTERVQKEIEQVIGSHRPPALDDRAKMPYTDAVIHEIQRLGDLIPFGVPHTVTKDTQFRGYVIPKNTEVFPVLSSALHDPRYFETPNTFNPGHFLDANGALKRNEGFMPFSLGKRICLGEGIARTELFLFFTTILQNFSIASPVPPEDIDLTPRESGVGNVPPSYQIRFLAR
Briefly: NADPH-dependent 7-EFC O-deethylation enzyme inhibition assay. The settings on record: for mechanism of inhibition: CYP2B4, non-linear regression analysis. The format is biochemical, rabbit.

For series [2], the target named is T2, CYP2B6 (Homo sapiens, UniProt P20813, K262R/Y226H).
T2 sequence (P20813 with tags, fused parts or gaps Y226H/K262R limits assumed): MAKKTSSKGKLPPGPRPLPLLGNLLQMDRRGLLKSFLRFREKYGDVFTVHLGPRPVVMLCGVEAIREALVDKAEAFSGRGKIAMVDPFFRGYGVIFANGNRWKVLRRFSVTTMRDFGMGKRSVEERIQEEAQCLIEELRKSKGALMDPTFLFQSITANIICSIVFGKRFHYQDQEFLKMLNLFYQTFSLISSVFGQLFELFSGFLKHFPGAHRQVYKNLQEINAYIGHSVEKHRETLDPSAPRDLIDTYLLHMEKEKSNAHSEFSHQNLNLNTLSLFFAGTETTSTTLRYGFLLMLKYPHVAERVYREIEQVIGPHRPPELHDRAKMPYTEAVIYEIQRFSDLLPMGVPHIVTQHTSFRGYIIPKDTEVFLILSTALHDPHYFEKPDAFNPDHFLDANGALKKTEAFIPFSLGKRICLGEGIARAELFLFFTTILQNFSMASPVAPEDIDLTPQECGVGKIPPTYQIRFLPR
Described as above. The format is biochemical. The settings on record: for mechanism of inhibition: CYP2B6, non-linear regression analysis; for IC50: NADPH-based IC50, CYP2B6.

For series [3], the target named is T3, CYP2B6 L363V (Homo sapiens, UniProt P20813, K262R/L363V/Y226H).
T3 sequence (P20813 with tags, fused parts or gaps Y226H/K262R/L363V limits assumed): T2 sequence (P20813 with tags, fused parts or gaps Y226H/K262R limits assumed) with L344V
The series is described as above. In kind it is biochemical.

The target of series [4] is T1, CYP2B4. Briefly: NADPH oxidation assay. As to conditions: CYP:POR:cyt b5 1:4:2, 20 μM inhibitor, 37 °C. The format is biochemical, rabbit. Summed up: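 Purified CYP2B was reconstituted with POR and cyt b5 at CYP:POR:cyt b5 1:4:2, or 0:4:2 for the partner-only control. Mixtures contained ligand (20 µM unless stated) and 1% acetone in 300 µL. After 5 min preincubation at 37 °C, 0.2 mM NADPH was added. NADPH consumption was recorded kinetically as the A340 decrease (ε 6.22 mM-1 cm-1). Rates are nmol/min/nmol P450, mean ± SD of three independent experiments.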

For series [5], the target named is T2, CYP2B6. Put plainly: Spectral binding titration. The settings on record: for Kd: KS.
The next series has as its system human CYP2B6. Put plainly: Spectral binding titration. As to conditions: CYP2B6 spectral titration, with vs without POR.
The target in series [6] is T4, CYP2B4 I363V (Oryctolagus cuniculus, UniProt P00178, H226Y/I363V).
T4 sequence (P00178 with tags, fused parts or gaps H226Y/I363V limits assumed): T1 sequence (P00178 with tags, fused parts or gaps H226Y) with I344V
The settings on record: CYP2B4 I363V valine mutant.

Series [7] deals with T3, CYP2B6 L363V. The settings on record: CYP2B6 L363V valine mutant.
Another series deals with T5, rat CYP2B1 (Rattus norvegicus, UniProt P00176).
T5 sequence (P00176 1-491): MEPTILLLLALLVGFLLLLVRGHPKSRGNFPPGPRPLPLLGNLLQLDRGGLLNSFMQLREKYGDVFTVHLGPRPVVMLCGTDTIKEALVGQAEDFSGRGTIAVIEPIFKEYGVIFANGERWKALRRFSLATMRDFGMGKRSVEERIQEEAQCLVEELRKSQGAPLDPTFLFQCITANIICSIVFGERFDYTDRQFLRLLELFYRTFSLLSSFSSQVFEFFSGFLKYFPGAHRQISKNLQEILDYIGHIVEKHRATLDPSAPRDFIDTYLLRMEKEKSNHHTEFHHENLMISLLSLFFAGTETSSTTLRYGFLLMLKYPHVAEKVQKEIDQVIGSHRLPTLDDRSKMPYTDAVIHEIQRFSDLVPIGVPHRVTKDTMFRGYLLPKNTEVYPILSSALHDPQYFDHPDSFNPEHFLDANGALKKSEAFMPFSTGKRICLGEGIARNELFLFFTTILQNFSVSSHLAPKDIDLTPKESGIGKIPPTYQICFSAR
Briefly: Spectral binding titration. As to conditions: spectral binding titrations.

A further series concerns the target T6, rabbit CYP2B4 (Oryctolagus cuniculus, UniProt P00178, A26S/E2A/G22K/H226Y/H23K/H27K/K25S/P24T/R29K).
T6 sequence (P00178 with tags, fused parts or gaps H226Y limits assumed): T1 sequence (P00178 with tags, fused parts or gaps H226Y)
Put plainly: Spectral binding titration. As to conditions: spectral binding titrations.

Series [8] has as its target T2, CYP2B6. Put plainly: Cumene hydroperoxide. The format is biochemical. As to conditions: for IC50: CuOOH-based IC50, CYP2B6. An outline of the steps: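 Purified CYP2B6 was tested alone or with cyt b5 (CYP:cyt b5 1:2) in HEPES buffer at 37 °C, with 7-EFC near KM and varying test compound. Reactions started with 0.5 mM cumene hydroperoxide. For kinetics, 7-HFC formation was followed continuously in stirred 500 µL of 0–200 µM 7-EFC. Initial-slope rates were fitted to Michaelis–Menten. IC50 came from a four-parameter logistic fit. Mean ± SD, n=3.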

For the next series, the target named is T7, CYP2B1 (Rattus norvegicus, UniProt P00176).
T7 sequence (P00176 1-491): T5 sequence (P00176 1-491)
Briefly: NADPH-dependent 7-EFC O-deethylation kinetics. In kind it is biochemical. An outline of the steps: (§1)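 Purified CYP2B was reconstituted with POR and cyt b5 (molar 1:4:2 or 1:4:0), 2.5–5 pmol CYP, in 100 µL HEPES pH 7.4 with 7-EFC at 37 °C. After 5 min preincubation, 1 mM NADPH was added. After 5 min, reactions were quenched with ice-cold acetonitrile and diluted into 0.1 M Tris pH 9.0. 7-HFC was measured by fluorescence (ex 410/em 510 nm) against a daily 0–50 µM 7-HFC standard curve.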

Series [9] addresses T4, CYP2B4 I363V. Put plainly: NADPH-dependent 7-EFC O-deethylation kinetics. In kind it is biochemical, rabbit. Summed up: as §1
The target in series [10] is T2, CYP2B6. Briefly: Incubation of POA with CYP2B6, UPLC-MS search for oxidative metabolites. The format is in vitro ADME. The settings on record: POA incubated with CYP2B6, with or without NADPH.
Where [11] appears, read: KI, CYP2B6, CYP:POR:cyt b5 1:4:2, 0-200 μM 7-EFC, 37 °C.
The mark [12] stands for this setting: Ki,app (Cheng-Prusoff from IC50), CYP2B6, absence of cyt b5.
Setting [13] is: Ki,app (Cheng-Prusoff from IC50), CYP2B6, presence of cyt b5.
The mark [14] stands for this setting: CYP2B6, with POR (1 μM CYP, 4 μM POR), HEPES buffer.
[15] abbreviates: CYP2B6, without POR, HEPES buffer.
The mark [16] stands for this setting: CYP2B6, without POR, sucrose buffer.

As to `Nc1ccc(Oc2cc(Cl)c(Cl)cc2Cl)cc1` [2′4′5′TCPOA, 4-(2′,4′,5′-trichlorophenoxy)aniline], the Ki amounted to 0.37 ± 0.04 µM at CYP2B4 [1]; 0.64 ± 0.08 µM on CYP2B6 [2] (setting [11]); 1.8 µM at CYP2B6 [2] (setting [12]); 0.22 µM at CYP2B6 [2] (setting [13]); 0.75 ± 0.1 µM on CYP2B6 L363V [3]. The mechanism of inhibition entry on CYP2B4 [1] and at CYP2B6 [2] was “competitive inhibitors” in each case. Besides, the IC50 is 3.7 ± 0.3 µM on CYP2B6 [2] (CYP:POR (no cyt b5)) and 0.43 ± 0.04 µM against CYP2B6 [2] (CYP:POR:cyt b5). Further, the NADPH oxidation rate on CYP2B4 [4] was 20±1 nmol/min/nmolP450. Further, the “Type-II (%)” value is 17±3% at CYP2B6 [5] (setting [14]), 19±1% at CYP2B6 [5] (setting [15]) and 9±1% at CYP2B6 [5] (setting [16]). Moreover, the Kd came to 8.1 ± 1.7 µM on CYP2B6 [5] (setting [14]), 1.4 ± 0.4 µM on CYP2B6 [5] (setting [15]) and 0.7 ± 0.3 µM on CYP2B6 [5] (setting [16]). Also, the “fold increase of KS (decrease in affinity) on including POR” value in the series with human CYP2B6 is listed as 4-6 fold; in the series on human CYP2B6 (listed as 2′4′5′-TCPOA) it was 5.8 fold.
Take `Nc1ccc(Cc2ccc(Cl)cc2Cl)cc1` [2′4′DCBA, 4-[(2′,4′-dichlorophenyl)methyl]aniline]: the “relative affinity among the congeners” value on CYP2B4 I363V [6] and on CYP2B6 L363V [7] was “highest affinity” throughout. The “relative affinity among the ligands tested” value at rat CYP2B1 is reported as “highest affinity”; at rabbit CYP2B4 it was “highest affinity”; on CYP2B6 [5] (spectral binding titrations, CYP2B6), “highest affinity”.
As to `CCOc1ccc2c(C(F)(F)F)cc(=O)oc2c1` [7-EFC, 7-Ethoxy-4-(trifluoromethyl)coumarin, reference compound], at CYP2B6 [8] (CYP2B6 with CuOOH), the “kcat of 7-EFC O-deethylation” value came out at 0.007 s⁻¹. Moreover, the Km on CYP2B6 [8] (human, CYP2B6 enzyme with cumene hydroperoxide, pH 7.4) turned out to be 56 µM. For the same compound, the “Michaelis constant for 7-EFC” value at CYP2B1 and at CYP2B4 I363V [9] was ~ 120 μM each time.
Take `Nc1ccc(Oc2ccccc2)cc1` [POA, 4-(phenoxy)aniline]: the Ki at CYP2B4 [1] worked out at 1.3 ± 0.65 µM; on CYP2B6 [2] (setting [11]), 13 ± 1.9 µM; at CYP2B6 [2] (setting [12]) it was 7.5 µM; at CYP2B6 [2] (setting [13]), 13.5 µM; on CYP2B6 L363V [3] it was 67 ± 10 µM. In addition, the mechanism of inhibition result is given as “competitive inhibitors” at CYP2B4 [1]; “competitive inhibitors” at CYP2B6 [2]; “non-competitive inhibitor” at CYP2B6 L363V [3] (CYP2B6 L363V, non-linear regression analysis). Also, the “fold increase of IC50 by cyt b5” value at CYP2B6 [2] (CYP2B6, NADPH-driven, with vs without cyt b5) worked out at 1.8 fold. Further, the IC50 against CYP2B6 [2] (CYP:POR (no cyt b5)) amounted to 15 ± 1 µM; against CYP2B6 [2] (CYP:POR:cyt b5), 27 ± 5 µM; at CYP2B6 [8] (CYP alone), 38 ± 7 µM; on CYP2B6 [8] (CYP:cyt b5), 44 ± 14 µM. The same compound displayed an NADPH oxidation rate at CYP2B4 [4] of 33±2 nmol/min/nmolP450. In addition, at CYP2B6 [10], the “CYP-mediated oxidative metabolites identified by UPLC-MS” value is given as “no potential CYP-mediated oxidative metabolites”. The “Type-II (%)” value is 9.2±3.3% at CYP2B6 [5] (setting [14]), 16±1% on CYP2B6 [5] (setting [15]) and 26±1% on CYP2B6 [5] (setting [16]). Besides, the Kd is 2.8 ± 1.4 µM on CYP2B6 [5] (setting [14]), 0.67 ± 0.36 µM at CYP2B6 [5] (setting [15]) and 1.2 ± 0.2 µM at CYP2B6 [5] (setting [16]). The “fold increase of KS (decrease in affinity) on including POR” value in the series with human CYP2B6 was 4.2 fold and 4-6 fold.

By IC50 is commonly meant the concentration at which inhibition is half-maximal. As a reminder, the Kd is the concentration at which binding is half-saturated. Read a low Kd as tighter binding. Broadly, the Km is the concentration of substrate that gives half-maximal velocity.
